# Screening results deposited in PubChem by Broad Institute.
# IDH1 mut inh = IDH1 R132H (human) inhibition; O75874; IDH1 R132H reductase, diaphorase/resazurin fluorescence, 60 min; inhibition, % at 10 µM; 70,000 compounds, 0.18% hits; in the data active = inhibition above about 34%; inconclusive = no clear call, values can overlap the other calls; inactive = below about 11%;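 note: 0% = DMSO and 100% = no enzyme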
# GASC1 inh = KDM4C (human) demethylase inhibition. Q9H3R0. AID 720574. 96,000 compounds, 0.15% hits. GST-KDM4C 2-372, H3K9me3 peptide, LANCE TR-FRET. inhibition, % at 12.5 µM;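 active = mean replicate inhibition above about 25%, with at least 55% of replicates also reaching it, limit read from the data, passing the limit was not always enough; inconclusive = only one of those two conditions met; inactive = neither condition met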
# Target sequence (Q9H3R0 2-372 limits assumed): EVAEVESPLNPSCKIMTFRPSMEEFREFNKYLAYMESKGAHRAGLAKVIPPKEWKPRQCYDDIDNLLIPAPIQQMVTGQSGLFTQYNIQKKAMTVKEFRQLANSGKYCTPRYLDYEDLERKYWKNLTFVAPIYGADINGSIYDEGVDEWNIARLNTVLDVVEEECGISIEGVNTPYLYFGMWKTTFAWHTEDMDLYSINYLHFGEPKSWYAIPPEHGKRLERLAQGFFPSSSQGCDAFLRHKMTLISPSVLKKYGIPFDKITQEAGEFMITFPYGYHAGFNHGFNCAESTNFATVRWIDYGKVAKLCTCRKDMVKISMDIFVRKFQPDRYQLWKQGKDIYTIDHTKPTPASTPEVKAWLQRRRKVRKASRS
#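 Assay system: GST-GASC-1 enzyme fragment 2-372 | Amount: 10 nM enzyme | Medium: HEPES buffer, pH 7.5, plus ascorbate | Reagent: H3K9me3 peptide substrate, Fe(II), 2-oxoglutarate | Doses: Single-point compound screen | Incubation: 30 min demethylation and 1 h detection at room temperature | Measured by: LANCE TR-FRET, excitation 340 nm, emissions 618 and 671 nm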
# T cruzi growth-1 = T. cruzi proliferation inhibition; T. cruzi beta-gal in NIH3T3, GalScreen luminescence, 90 h; inhibition, % at 8.34 µM; 77,000 compounds, 5.9% hits; AID 624255;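 active = mean inhibition above about 93%, with at least 55% of replicates each passing it, limit read from the data, passing the limit was not always enough; inconclusive = only one of those two conditions holds; inactive = neither condition holds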
# T cruzi growth-2 = inhibitors of T. cruzi proliferation. 5,600 compounds, 72% hits. shares compounds with T cruzi growth-1. inhibition, % at 8.35 µM. T. cruzi beta-gal in NIH3T3, GalScreen luminescence, 90 h. AID 651739;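 active = mean replicate inhibition above about 95% and at least 55% of replicates individually reaching it, limit read from the data; inconclusive = only one of the two criteria is met; inactive = neither criterion is met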
# T cruzi growth-3 = blocks T. cruzi growth in NIH3T3 host cells | shares compounds with T cruzi growth-1 | T. cruzi beta-gal in NIH3T3, GalScreen luminescence, 90 h | inhibition, % at 2.09 µM | 5,600 compounds, 21% hits | AID 651740;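 active = mean inhibition above about 95%, with at least 55% of replicates also reaching it, limit read from the data; inconclusive = meets just one of the two conditions; inactive = meets neither condition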;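 note: plate controls were neutral control median for no effect and positive control median for full effect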
# NIH3T3 tox = kills mouse NIH/3T3 fibroblasts | AID 651742 | shares compounds with T cruzi growth-1 | NIH/3T3 viability, CellTiter-Glo ATP luminescence, 90 h | cytotoxicity (signal decrease), % at 8.35 µM | 5,600 compounds, 14% hits;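 active = mean signal decrease across replicates above about 35% based on untreated-well scatter, with enough replicates individually passing, limit read from the data; inconclusive = no rule stated though some were filed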;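 note: 0% = median of neutral control wells and 100% = median of positive control wells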
# 3T3 cytotox 2 = cytotoxicity in mouse NIH/3T3 fibroblasts. shares compounds with T cruzi growth-1. NIH/3T3 viability, CellTiter-Glo ATP luminescence, 90 h. inhibition, % at 24.9 µM. 5,600 compounds, 56% hits;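 active = mean loss of cell viability signal at or above a set limit, and enough replicates individually reaching it; inconclusive = meets only the mean limit or only the replicate share; inactive = meets neither condition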;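 note: 0% = median of neutral control wells and 100% = median of positive control wells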
# Numbers without * were called inactive; ? = inconclusive; nt = not tested or not shown; ! = not active in a repeat. Shown is part of a subset that was picked to be rich in hits.
SMILES,IDH1 mut inh,GASC1 inh,T cruzi growth-1,T cruzi growth-2,T cruzi growth-3,NIH3T3 tox,3T3 cytotox 2
COc1cccc(S(=O)(=O)N2CCCCN3[C@H](C2)[C@@H](c2ccc(C#CC4CC4)cc2)[C@@H]3CO)c1,nt,-1,121*,93,93,4,?
O=C(CSc1nnc(-c2ccc(Cl)cc2)o1)Nc1cc(C(F)(F)F)ccc1Cl,1,nt,nt,nt,nt,nt,nt
C[C@H](O)C#Cc1ccc([C@H]2[C@@H](CO)N3CCCCN(S(=O)(=O)Cc4ccccc4)C[C@H]23)cc1,nt,0,37,nt,nt,nt,nt
O=C(c1ccccc1)N1CC[C@@H]2[C@H]1c1cc(C#Cc3ccccc3F)ccc1N[C@@H]2CO,nt,-4,104*,112*,40,-22,8
C[C@H]1O[C@@H](O[C@H]2C[C@H]3C(=O)C[C@]4(C)C(=CCC5[C@@]6(C)CC[C@H](O[C@@H]7OC[C@@H](O)[C@H](O)[C@H]7O)[C@@](C)(C=O)C6CC[C@]54C)[C@@H]3CC2(C)C)[C@H](O)[C@@H](O)[C@@H]1O[C@@H]1O[C@H](C(=O)O)[C@@H](O)[C@H](O)[C@H]1O (stereo partly specified),0,nt,nt,nt,nt,nt,nt
CCCC#Cc1cnc2c(c1)C(=O)N([C@@H](C)CO)C[C@H](C)[C@@H](CN(C)C(=O)Nc1ccccc1F)O2,nt,3,-2,nt,nt,nt,nt
CO[C@@H]1CN(C)C(=O)c2cc(NC(=O)c3ccccc3)ccc2OC[C@H](C)N(C(C)=O)C[C@H]1C,0,0,32,nt,nt,nt,nt
O=C(Cc1ccccc1)N1CC[C@@H]2[C@H]1c1cc(C#Cc3ccccc3)ccc1N[C@@H]2CO,nt,-1,105*,89,61,-1,106*
COCC#Cc1ccc2c(c1)O[C@H](CN(C)Cc1ccc3c(c1)OCO3)[C@@H](C)CN([C@@H](C)CO)S2(=O)=O,0,4,nt,nt,nt,nt,nt
C[C@H](CO)N1C[C@H](C)[C@@H](CN(C)S(C)(=O)=O)Oc2cc(C#Cc3ccc(F)cc3)ccc2S1(=O)=O,-7,-1,106*,109*,64,6,52*
C[C@@H]1CCCCO[C@@H](CN(C)C(=O)Nc2cccc3ccccc23)[C@H](C)CN([C@@H](C)CO)C(=O)c2cc(NS(=O)(=O)c3ccc(Cl)cc3)ccc2O1,nt,0,98*,107*,117*,-25,-17
CC(=O)O[C@@H]1[C@@H](OC(=O)/C=C/c2ccccc2)[C@@H](OC(=O)/C=C/c2ccccc2)[C@H](O[C@H]2[C@@H]3C=CO[C@@H](O[C@@H]4O[C@H](CO)[C@@H](O)[C@H](O)[C@H]4O)[C@@H]3[C@@]3(CO)O[C@@H]23)O[C@H]1C,0,nt,nt,nt,nt,nt,nt
Cc1cccc(-c2ccc([C@H]3[C@H](CO)N4CCCCN(S(=O)(=O)c5cccc(C)c5)C[C@@H]34)cc2)c1,nt,0,98*,91,101*,115*,106*
CC(C)Cc1ccc(S(=O)(=O)N2c3cc(F)ccc3CCC2C)cc1 (stereo unspecified),-1,nt,nt,nt,nt,nt,nt
O=C(Nc1cccc(F)c1)N[C@H]1CC[C@@H](CCNS(=O)(=O)c2cccc(Cl)c2)O[C@@H]1CO,0,-3,16,nt,nt,nt,nt
C[C@@H]1CN([C@H](C)CO)C(=O)c2cc(NS(=O)(=O)c3cccs3)ccc2O[C@@H](C)CCCCO[C@H]1CN(C)Cc1ccc(Cl)c(Cl)c1,nt,1,125*,83,115*,61*,106*
COCCOC(=O)N1C(=O)[C@@]2(c3ccccc31)[C@H](c1ccccc1OCCO)N1[C@H](c3ccccc3)[C@H](c3ccccc3)OC(=O)[C@H]1[C@@H]2C(=O)N1CCc2cc(OC)c(OC)cc2C1,0,nt,nt,nt,nt,nt,nt
Fc1ccc(-c2cn3cccc(OCc4ccc(Cl)c(Cl)c4)c3n2)cc1,0,nt,nt,nt,nt,nt,nt
CCc1cc(-c2n[nH]c(C)c2-c2nc(C)cs2)c(O)cc1OCc1ccc([N+](=O)[O-])cc1,0,nt,nt,nt,nt,nt,nt
O=C(NCc1cccnc1)c1cc(-c2ccccn2)nc2c(Cl)cccc12,28,nt,nt,nt,nt,nt,nt
C/C(=C\Cc1c(O)cc2oc(C)cc(=O)c2c1O)CO[C@@H]1O[C@H](CO)[C@@H](O)[C@H](O)[C@H]1O,1,nt,nt,nt,nt,nt,nt
C[C@@H]1CN([C@@H](C)CO)C(=O)c2cc(/C=C/c3ccccc3)cnc2O[C@H]1CN(C)S(=O)(=O)c1ccccc1F,0,19,123*,108*,81,23,?
C[C@@H]1CCCCO[C@H](CN(C)C(=O)NC2CCCCC2)[C@H](C)CN([C@H](C)CO)C(=O)c2cc(NC(=O)Nc3cccc4ccccc34)ccc2O1,0,-2,85,nt,nt,nt,nt
Cc1c(Cl)cccc1N(CC(=O)O)S(=O)(=O)c1ccccc1,-1,nt,nt,nt,nt,nt,nt
N#C[C@H]1[C@@H](c2ccc(C#CC3CC3)cc2)[C@H](CO)N1C(=O)c1cccc(F)c1,nt,2,94,nt,nt,nt,nt
SMILES,IDH1 mut inh,GASC1 inh,T cruzi growth-1,T cruzi growth-2,T cruzi growth-3,NIH3T3 tox,3T3 cytotox 2
O=C(O)/C=C/C(=O)N(Cc1ccccc1)Cc1ccccc1,0,nt,nt,nt,nt,nt,nt
CC(C)CC#Cc1ccc2c(c1)O[C@@H](CN(C)Cc1ccccn1)[C@@H](C)CN([C@@H](C)CO)S2(=O)=O,-1,6,116*,105*,62,4,102*
COc1ccccc1-c1ccc2c(c1)O[C@H](CN(C)S(=O)(=O)c1ccc(C)cc1)[C@H](C)CN([C@H](C)CO)S2(=O)=O,0,0,120*,100*,?,18,53*
Cc1sc2nc(SCc3cc(=O)[nH][nH]3)nc(N)c2c1C,0,nt,nt,nt,nt,nt,nt
COc1ccc(S(=O)(=O)N(C)C[C@H]2Oc3ccc(NC(=O)Cn4cnnn4)cc3C(=O)N([C@@H](C)CO)C[C@H]2C)cc1,1,0,100*,37,-33,10,6
Cc1ccc(S(=O)(=O)N(C)C[C@@H]2OCCCC[C@@H](C)Oc3ccc(NS(=O)(=O)c4ccc(Cl)cc4)cc3C(=O)N([C@@H](C)CO)C[C@H]2C)cc1,nt,0,82,nt,nt,nt,nt
C[C@H]1CN([C@@H](C)CO)S(=O)(=O)c2ccc(C#Cc3ccccc3)cc2O[C@H]1CN(C)C(=O)c1ccccn1,0,nt,67,nt,nt,nt,nt
COC(=O)c1c(NC(=O)COc2cc(C)ccc2C)sc2c1CCC2,0,nt,nt,nt,nt,nt,nt
C[C@H]1CCCCO[C@@H](CN(C)C(=O)Nc2ccccc2)[C@@H](C)CN([C@@H](C)CO)C(=O)c2cc(NS(=O)(=O)c3ccc(Cl)cc3)ccc2O1,1,-1,114*,108*,39,-18,-37
CC(C)CC#Cc1ccc2c(c1)O[C@@H](CN(C)C(=O)c1cccc(F)c1)[C@H](C)CN([C@@H](C)CO)S2(=O)=O,7,0,124*,103*,110*,62*,105*
